Each block holds one compound with its values, some of them ahead of it.
Assays:
[1] = Percentage unbound in Crl:NMRI(Han) mouse plasma at 1 uM after 5 hrs by equilibrium dialysis method; type: ADME, cell-free
How it was run: (§1)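 Equilibrium dialysis (12-14 kDa membrane) of plasma or brain homogenate from naïve male Sprague-Dawley rats or Crl:NMRI(Han) mice. Donor side spiked to 1 µM final; receiver phosphate buffer pH 7.4; 37°C for 5 h. Buffer phase quantified by LC-MS. Brain fu corrected for homogenate dilution to intact tissue. Mean of two independent determinations.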

[2] = Total plasma concentration in wild type Sprague-Dawley rat expressing Abcb1a at 9 mg/kg/day administered through continuous minipump treatment for 3 days by UPLC-MS analysis; type: ADME, organism-based; settings: other: continuous minipump
How it was run: (§2)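 Drug was infused subcutaneously by osmotic minipump for 3 days to steady state, at 1 µl/h in mice and 10 µl/h in rats, with doses derived from body weight and delivery rate. Animals were decapitated. Plasma came from EDTA trunk blood spun at 5000 g for 10 min at 4 °C. Whole brain was homogenised 1:4 in 70% acetonitrile and the supernatant kept. Samples were protein-precipitated with internal standard and analysed by UPLC. n=3-5, mean ± SEM.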

[3] = Total drug level in wild type Sprague-Dawley rat brain expressing Abcb1a at 9 mg/kg/day administered through continuous minipump treatment for 3 days by UPLC-MS analysis; type: ADME, organism-based; settings: other: continuous minipump, read-out: Drug uptake; how it was run: as §2
[4] = Total plasma concentration in mdr1a-deficient rat at 9 mg/kg/day administered through continuous minipump treatment for 3 days by UPLC-MS analysis; type: ADME, organism-based; settings: other: continuous minipump; how it was run: as §2
[5] = Total drug level in mdr1a-deficient rat brain at 9 mg/kg/day administered through continuous minipump treatment for 3 days by UPLC-MS analysis; type: ADME, organism-based; settings: other: continuous minipump, read-out: Drug uptake; how it was run: as §2
[6] = Total plasma concentration in wild type Crl:CF1 mouse expressing Abcb1a mutant at 6 mg/kg/day administered through continuous minipump treatment for 3 days by UPLC-MS analysis; type: ADME, organism-based; settings: other: continuous minipump
How it was run: (§3)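 Subcutaneous osmotic minipump infusion for 3 days to steady state, implanted under isoflurane (rats 10 µl/h, mice 1 µl/h). Mdr1a-deficient (SD-Abcb1a knockout rats; Crl:CF1-Abcb1a mutant mice) and wild-type animals, n=3-5 per group. After decapitation, EDTA plasma and whole brain (homogenized 1:4 in 70% acetonitrile) were precipitated with internal standard. Parent and metabolites quantified by UPLC-MS. Mean ± SEM.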

[7] = Total drug level in wild type Crl:CF1 mouse brain expressing Abcb1a mutant at 6 mg/kg/day administered through continuous minipump treatment for 3 days by UPLC-MS analysis; type: ADME, organism-based; settings: other: continuous minipump, read-out: Drug uptake; how it was run: as §3
[8] = Total plasma concentration in mdr1a-deficient mouse at 6 mg/kg/day administered through continuous minipump treatment for 3 days by UPLC-MS analysis; type: ADME, organism-based; settings: other: continuous minipump; how it was run: as §3
[9] = Total drug level in mdr1a-deficient mouse brain at 6 mg/kg/day administered through continuous minipump treatment for 3 days by UPLC-MS analysis; type: ADME, organism-based; settings: other: continuous minipump, read-out: Drug uptake; how it was run: as §3
[10] = Percentage unbound in Sprague-Dawley rat plasma at 1 uM after 5 hrs by equilibrium dialysis method; type: ADME, cell-free; how it was run: as §1
[11] = Percentage unbound in Sprague-Dawley rat brain at 1 uM after 5 hrs by equilibrium dialysis method; type: ADME, tissue-based; how it was run: as §1
[12] = Percentage unbound in Crl:NMRI(Han) mouse brain at 1 uM after 5 hrs by equilibrium dialysis method; type: ADME, tissue-based; how it was run: as §1
[13] = Total plasma concentration in wild type Sprague-Dawley rat expressing Abcb1a at 6 mg/kg/day administered through continuous minipump treatment for 3 days by UPLC-MS analysis; type: ADME, organism-based; settings: other: continuous minipump; how it was run: as §3
[14] = Total drug level in wild type Sprague-Dawley rat brain expressing Abcb1a at 6 mg/kg/day administered through continuous minipump treatment for 3 days by UPLC-MS analysis; type: ADME, organism-based; settings: other: continuous minipump, read-out: Drug uptake; how it was run: as §3
[15] = Total brain to plasma partition coefficient of the compound in wild type Sprague-Dawley rat expressing Abcb1a at 6 mg/kg/day administered through continuous minipump treatment for 3 days; type: ADME, organism-based; settings: brain and plasma, other: continuous minipump
How it was run: (§4)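 Kp is total brain concentration divided by total plasma concentration at steady state. Measured after a 3-day subcutaneous osmotic minipump infusion in mdr1a-deficient or wild-type rats or mice, n=3-5. Concentrations determined by UPLC-MS in plasma and in whole-brain homogenate (70% acetonitrile). Mean ± SEM.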

[16] = Total plasma concentration in mdr1a-deficient Sprague-Dawley rat at 6 mg/kg/day administered through continuous minipump treatment for 3 days by UPLC-MS analysis; type: ADME, organism-based; settings: other: continuous minipump; how it was run: as §3
[17] = Total drug level in mdr1a-deficient rat brain at 6 mg/kg/day administered through continuous minipump treatment for 3 days by UPLC-MS analysis; type: ADME, organism-based; settings: other: continuous minipump, read-out: Drug uptake; how it was run: as §3
[18] = Total brain to plasma partition coefficient of the compound in mdr1a-deficient rat at 6 mg/kg/day administered through continuous minipump treatment for 3 days; type: ADME, organism-based; settings: brain and plasma, other: continuous minipump; how it was run: as §4
[19] = Total plasma concentration in wild type Crl:CF1 mouse expressing Abcb1a mutant at 3 mg/kg/day administered through continuous minipump treatment for 3 days by UPLC-MS analysis; type: ADME, organism-based; settings: other: continuous minipump; how it was run: as §3
[20] = Total drug level in wild type Crl:CF1 mouse brain expressing Abcb1a mutant at 3 mg/kg/day administered through continuous minipump treatment for 3 days by UPLC-MS analysis; type: ADME, organism-based; settings: other: continuous minipump, read-out: Drug uptake; how it was run: as §3
[21] = Total brain to plasma partition coefficient of the compound in wild type Crl:CF1 mouse expressing Abcb1a mutant at 3 mg/kg/day administered through continuous minipump treatment for 3 days; type: ADME, organism-based; settings: other: continuous minipump; how it was run: as §4
[22] = Total plasma concentration in mouse at 3 mg/kg/day administered through continuous minipump treatment for 3 days by UPLC-MS analysis; type: ADME, organism-based; settings: other: continuous minipump; how it was run: as §3
[23] = Total drug level in mdr1a-deficient mouse brain at 3 mg/kg/day administered through continuous minipump treatment for 3 days by UPLC-MS analysis; type: ADME, organism-based; settings: other: continuous minipump, read-out: Drug uptake; how it was run: as §3
[24] = Total brain to plasma partition coefficient of the compound in mdr1a-deficient mouse at 3 mg/kg/day administered through continuous minipump treatment for 3 days; type: ADME, organism-based; settings: other: continuous minipump; how it was run: as §4
[25] = Unbound brain to plasma partition coefficient of the compound in wild type Sprague-Dawley rat expressing Abcb1a at 6 mg/kg/day administered through continuous minipump treatment for 3 days; type: ADME, organism-based; settings: other: continuous minipump, read-out: K(p,uu,brain)
How it was run: (§5)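 Kp,uu is (Cbrain,total × fu,brain)/(Cplasma,total × fu,plasma). Total concentrations were measured at steady state after a 3-day subcutaneous minipump infusion in knockout or wild-type animals. Species-matched free fractions came from 5 h, 37°C equilibrium dialysis at 1 µM in naïve plasma and brain homogenate.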

[26] = Unbound brain to plasma partition coefficient of the compound in mdr1a-deficient rat at 6 mg/kg/day administered through continuous minipump treatment for 3 days; type: ADME, organism-based; settings: other: continuous minipump, read-out: K(p,uu,brain); how it was run: as §5
[27] = Unbound brain to plasma partition coefficient of the compound in wild type Crl:CF1 mouse expressing Abcb1a mutant at 3 mg/kg/day administered through continuous minipump treatment for 3 days; type: ADME, organism-based; settings: other: continuous minipump, read-out: K(p,uu,brain); how it was run: as §5
[28] = Unbound brain to plasma partition coefficient of the compound in mdr1a-deficient mouse at 3 mg/kg/day administered through continuous minipump treatment for 3 days; type: ADME, organism-based; settings: other: continuous minipump, read-out: K(p,uu,brain); how it was run: as §5

- fraction unbound at 5 h, 1 µM [1]: 0.32
- concentration at 72 h [2]: 27 ng/mL
- concentration at 72 h [3]: 265 ng/g
- concentration at 72 h [4]: 35 ng/mL
- concentration at 72 h [5]: 1200 ng/g
- concentration at 72 h [6]: 8.8 ng/mL
- concentration at 72 h [7]: 191 ng/g
- concentration at 72 h [8]: 8.2 ng/mL
- concentration at 72 h [9]: 361 ng/g
- fraction unbound at 5 h, 1 µM [10]: 0.5
- fraction unbound at 5 h, 1 µM [11]: 0.031
- fraction unbound at 5 h, 1 µM [12]: 0.035
Compound: Br.CN(C)CCCC1(c2ccc(F)cc2)OCc2cc(C#N)ccc21 (configuration not stated) [CITALOPRAM HYDROBROMIDE]

- fraction unbound at 5 h, 1 µM [1]: 0.002
- concentration at 72 h [13]: 18 ng/mL
- concentration at 72 h [14]: 3 ng/g
- Kp at 72 h [15]: 0.19
- concentration at 72 h [16]: 22 ng/mL
- concentration at 72 h [17]: 14 ng/g
- Kp at 72 h [18]: 0.64
- concentration at 72 h [19]: 51 ng/mL
- concentration at 72 h [20]: 25 ng/g
- Kp at 72 h [21]: 0.49
- concentration at 72 h [22]: 32 ng/mL
- concentration at 72 h [23]: 41 ng/g
- Kp at 72 h [24]: 1.3
- fraction unbound at 5 h, 1 µM [10]: 0.001
- fraction unbound at 5 h, 1 µM [11]: 0.001
- Kp uu at 72 h [25]: 0.19
- Kp uu at 72 h [26]: 0.64
- fraction unbound at 5 h, 1 µM [12]: 0.001
- Kp uu at 72 h [27]: 0.25
- Kp uu at 72 h [28]: 0.64
Compound: O=C1CCc2ccc(OCCCCN3CCN(c4cccc(Cl)c4Cl)CC3)cc2N1 [ARIPIPRAZOLE]

Reference: ChEMBL document CHEMBL3525946, “Species comparison of in vivo P-glycoprotein-mediated brain efflux using mdr1a-deficient rats and mice” (Drug Metab Dispos, 2012)
